Diaph act CS: diaphorase activation or chemical reduction counter-screen. Diaphorase/resazurin coupled assay, resorufin fluorescence, 16 min; active compounds read high; 1 = vehicle wells, 0 = NADH-free wells. activation factor at 20 µM. 190,000 tested, 0.005% active;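 active = diaphorase activity raised at least twofold by the compound at 20 µM; inactive = activation factor below 2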
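System – purified diaphorase enzyme from Clostridium kluyveri · Input – enzyme 0.07 U/mL final · Also added – final NADH 0.114 mM, resazurin 0.1 mM · Measured by – fluorescence of resorufin, 544 nm excitation, 590 nm emission · Timing – 16 min enzyme reaction, ambient temperature · Measure – resorufin increase flagging diaphorase activators or reducers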
Lmaj promast: reduces viability of Leishmania major promastigotes; resazurin fluorescence viability; inhibition, % at 10 µM; 200,000 tested, 9% active; AID 1063; in the data active = inhibition above about 50%;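 also: promastigotes grown with compound for 44 hours at 28 °C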
PMI activator: phosphomannose isomerase (human) activation; P34949; purified human PMI, coupled resazurin fluorescence, 20 min; active compounds read high; 1 = vehicle control, 0 substrate-free wells; activation factor at 20 µM; 190,000 tested, 0.005% active; AID 1214;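 active = activation factor of 2 or more at 20 µM, relative to plate controls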
Target sequence (P34949 whole entry, looked up): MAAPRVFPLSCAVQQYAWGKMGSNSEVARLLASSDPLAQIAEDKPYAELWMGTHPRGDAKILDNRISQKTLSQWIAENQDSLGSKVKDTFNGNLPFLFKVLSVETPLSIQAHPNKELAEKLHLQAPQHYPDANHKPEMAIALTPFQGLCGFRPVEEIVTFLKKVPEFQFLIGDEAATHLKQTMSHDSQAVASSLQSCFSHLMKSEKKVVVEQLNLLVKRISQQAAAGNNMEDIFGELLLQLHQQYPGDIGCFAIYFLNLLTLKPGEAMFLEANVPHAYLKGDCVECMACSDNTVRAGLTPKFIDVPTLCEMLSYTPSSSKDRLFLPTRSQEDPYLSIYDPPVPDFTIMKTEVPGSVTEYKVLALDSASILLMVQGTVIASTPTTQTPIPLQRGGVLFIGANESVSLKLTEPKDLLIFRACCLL
PMI act hi M6P: PMI (human) activation, high substrate; P34949; coupled PMI enzyme assay, resazurin fluorescence, 20 min; active compounds read high; 1 = untreated enzyme, 0 = substrate-free blank; activation factor at 20 µM; 190,000 tested, 0.34% active; AID 1216;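 active = activation factor of 2 or more at 20 µM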
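test system = human PMI in coupled enzyme assay | medium = HEPES-buffered pH 7.4 with magnesium and detergent | also added = 1.0 mM mannose-6-phosphate substrate with 0.22 mM NADP+ | compound = 20 µM single dose | times = 20 min incubation at room temperature | measured by = resorufin fluorescence (Ex 544/Em 590 nm) from resazurin via diaphorase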
WT yeast gro inh: growth inhibition of WT yeast, mitochondrial fusion screen. mitochondrial fusion phenotypic screen, WT strain. inhibition, % at 10 µM. 190,000 tested, 2.1% active; in the data active = inhibition above about 58%; tested in S. cerevisiae
Starred values were filed as active, the others as inactive; . = no result given. Shown are actives, neighbours in structure and some others; about 10% of the full set was active somewhere.

SMILES	Diaph act CS	Lmaj promast	PMI activator	PMI act hi M6P	WT yeast gro inh
Cc1ccc(N(Cc2ccc(C(=O)NCCSc3ccccn3)cc2)S(C)(=O)=O)cc1C	0.7	67.5*	0.9	0.9	-16.6
COc1ccc(NC(=O)C(OC(=O)c2ccc([N+](=O)[O-])o2)c2ccccc2)cc1Cl (stereo not given)	0.8	-3.5	0.8	0.8	5.0
COc1ccccc1N1CCN(C(=S)Nc2ccc3nc(N4CCOCC4)cc(C)c3c2)CC1	0.7	53.3*	0.6	0.4	34.6
Nc1nnnn1/N=C\c1ccc(Cl)c([N+](=O)[O-])c1	0.9	-0.2	1	1.1	10.3
COc1ccc(CC(=O)N2CCN=C2SCc2ccc([N+](=O)[O-])cc2)cc1	0.9	76.2*	1	1	16.2
Nc1c(C(=O)O)sc2nc(-c3ccccc3)c3c(c12)CCCC3	0.9	-2.3	1.5	2.2*	9.6
Cc1noc(C)c1C(=O)OCC(=O)Nc1ccccc1Oc1ccccc1	0.8	-1.8	0.9	0.9	59.0*
CC(C)Oc1ccc(/C=N/NC(N)=S)cc1	0.9	26.2	0.8	1	8.5
Cc1cc(=O)oc2c(C(=O)/C=C\c3cccs3)c(O)ccc12	1	34.1	0.9	1	27.7
Cc1ccc(C(C[N+](=O)[O-])c2c(C)[nH]n(-c3ccccc3)c2=O)cc1 (stereo not given)	0.7	96.8*	0.9	0.7	32.1
C/C(=N\NC(=O)c1ccccc1-n1cccc1)C1CC1	1	-5.3	0.9	0.9	-22.2
Cc1cccc(C)c1NC(=O)CN(C)C(=O)C(c1ccccc1)c1ccccc1	0.9	85.8*	0.9	0.9	4.0
O=C(NCc1cccnc1)/C(=C/c1ccc(-c2ccc(Cl)cc2)o1)S(=O)(=O)c1ccccc1	0.9	100.6*	0.9	0.9	5.9
CC1Cc2ccccc2N1C(=O)CSc1nc2c(c(=O)n(C)c(=O)n2C)n1Cc1ccccc1 (stereo not given)	0.8	63.5*	1	1	39.1
CSc1nc2nccc(/C=C\c3ccccc3)n2n1	0.9	85.6*	1.1	1	22.4
O=C(NCc1ccc(Cl)cc1)c1ccc(OCC2CCCO2)cc1 (stereo not given)	1	43.7	1.1	1.1	-13.1
CCOc1ccc(-c2nnc(-c3cccnc3)o2)cc1OCC	1.2	30.8	1.1	1.1	-5.7
Cc1cc(C2=NNC(=NC3CC3)SC2)c(C)n1-c1ccccc1F	1	76.7*	1.1	1	-4.3
CN(C)c1ccc(/C=C/c2ccncc2)cc1	0.9	0.1	1	1.1	11.3
O=C(CCn1c(=O)[nH]c2ccsc2c1=O)NCc1ccc(F)cc1	0.9	-2.3	1	1	-14.4
c1ccc(Nc2nc(-c3cccnc3)cs2)nc1	1	3.5	0.9	1	-1.6
CCOc1c(Cl)cc(CNCC(O)c2ccccc2)cc1OC (stereo not given)	1	26.4	1	1	5.7
O=C(OC(C(=O)NCC1CCCO1)c1ccc(F)cc1)c1cccs1 (stereo not given)	1.1	-4.3	1.1	1.1	1.0
Cc1ccc(S(=O)(=O)NCc2ccc(C(=O)NCCCN3CCC(Cc4ccccc4)CC3)cc2)cc1	1	96.0*	0.9	0.9	17.4
COc1ccc(S(=O)(=O)NC(Cc2cnc[nH]2)C(=O)O)cc1 (stereo not given)	0.9	51.1*	0.8	1	-7.4
SMILES	Diaph act CS	Lmaj promast	PMI activator	PMI act hi M6P	WT yeast gro inh
O=C(NC(=S)Nn1cnnc1)c1cccc(Br)c1	0.7	-1.9	0.8	0.9	-11.1
Nc1nc(CSc2nnnn2-c2ccccc2)nc(N2CCCc3ccccc32)n1	0.8	15.7	0.9	0.9	59.9*
CCn1c(=O)[nH]c2cc(C(=O)Nc3cc(C)cc(C)c3)ccc2c1=O	1	7.3	1	1	9.4
CCOc1cccc(C(=O)NC(c2ccccc2)C(C)C)c1 (stereo not given)	0.9	57.0*	0.8	0.8	6.0
COc1ccc(/C=C/C(=O)NC(=S)NNC(=O)c2ccco2)cc1	0.7	99.1*	1	1.1	-8.9
O=C(Nc1ccc(NC(=S)NC(=O)C(c2ccccc2)c2ccccc2)cc1)c1ccccc1	.	98.3*	.	.	.
CCCCN1C(=O)/C(=C2\SC(N3CCCCC3)=NC2=O)c2ccccc21	0.7	51.3*	0.9	0.9	46.8
C/C(=N\Nc1ccccn1)c1ccc(C(C)C)cc1	1	41.1	1	0.9	76.0*
Cc1ccc2c(c1)c1c(n2CC(O)CNC2CCCCC2)CCCC1 (stereo not given)	0.9	100.6*	1	0.8	93.1*
Cc1ccc(NC(=O)N2CCC(=O)N2)cc1	0.9	-3.9	1.3	2*	19.9
CN1C(c2ccc(F)cc2)=CS/C1=C(\C#N)c1nnc2n1-c1ccccc1SC2	0.9	79.4*	1.1	1.1	15.0
CC(=O)Nc1ccc(Nc2ncnc3c2cnn3-c2ccc(C)cc2C)cc1	0.8	68.0*	0.9	1	0.2
CCOC(=O)c1ccc2ncc(C(=O)OCC)c(Nc3ccc(N4CCOCC4)cc3)c2c1	0.7	74.0*	0.8	0.8	34.5
CC(CNC(=O)c1cc(Cl)ccc1[N+](=O)[O-])NC(=O)c1cc(Cl)ccc1[N+](=O)[O-] (stereo not given)	1	-1.6	1	1	-6.2
OC[C@@H](O)[C@@H](O[C@H]1O[C@H](CO)[C@@H](O)[C@H](O)[C@H]1O)[C@H](O)[C@@H](O)CO	0.7	.	0.9	1	-4.5
CCCCC1=NN2C(=N)CC(=O)N=C2S1	0.8	-7.8	1	0.9	-9.9
COc1cc([N+](=O)[O-])ccc1NC(=O)CSc1nc2ccccc2n1-c1ccccc1	1	91.7*	1.2	1.2	12.5
COc1ccc2c(CC(=O)OCC(=O)NC(=O)c3cccn3C)coc2c1	0.9	-5.8	1	1	-4.0
CCOc1ccc(NC(=O)CCN2CCCCC2)cc1	0.9	3.5	1	0.9	4.7
Cc1cccc(NC(=O)Cc2coc3ccc4ccccc4c23)n1	1	6.2	1.1	1.2	26.8
O=C(NC(N1CCOCC1)C(Cl)(Cl)Cl)c1cc([N+](=O)[O-])cc([N+](=O)[O-])c1 (stereo not given)	0.9	91.0*	0.9	0.9	1.0
Cc1occc1-c1nnc(SCC(=O)Nc2nccs2)n1CCc1ccccc1	0.8	13.3	0.9	1	-9.6
O=S(=O)(/C=C/c1ccccc1)Oc1ccccc1	0.7	33.7	1	1.1	-16.9
O=C(NN1C(=O)c2ccccc2C1=O)C1C2CCCCC21 (stereo not given)	1	-4.1	0.9	1	5.9
CC(C(=O)NCc1ccc(F)cc1)c1ccc([N+](=O)[O-])cc1 (stereo not given)	1.2	-1.0	1.1	1	0.0
O=C(Oc1ccc2ccccc2c1Cl)N1CCCC1	0.9	1.5	0.9	1	10.3
CCN(CC)S(=O)(=O)c1ccc(N2CCOCC2)c(NC(=O)C23CC4CC(CC(Cl)(C4)C2)C3)c1	0.8	55.7*	0.9	0.9	-0.4
